T cruzi HTS: inhibitors of intracellular Trypanosoma cruzi; intracellular Trypanosoma cruzi in host cells, plate reader; 4.9% of 22,000 active; activity score (inhibition), % at 5.01 µM; in the data active = activity score above about 55%; inconclusive = no clear call, values can overlap the other calls;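 note: parasites and compound incubated about four days before reading; 0% = median of neutral control wells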
INS-1E ATP HTS: INS-1E beta cell protection from cytokine death; INS-1E cytokine-induced death, ATP luminescence, 48 h; normalised: neutral wells 0, positive control 100; protection from cytokine-induced ATP loss, % at 10 µM; 0.1% of 20,000 active;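 active = mean replicate protection from cytokine-induced ATP loss at least 50% and at least 75% of replicates each reaching 50%; inconclusive = meets only one of the two criteria, mean or replicate share; inactive = fails both the mean and replicate share criteria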
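Assay system: INS-1E rat insulinoma cells. Amount: 8000 cells per well. Medium: phenol-red-free RPMI with 5% fetal bovine serum. Reagent: IL-1β, TNF-α and IFN-γ cytokine mix. Doses: one compound concentration, pin transfer. Schedule: 48 h co-treatment, 10 min post-lysis read. Detection: CellTiter-Glo luminescence measuring cellular ATP.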
A1 apoptosis 2: A1 inhibition read as caspase activation; MEF A1-2A-BIM cells, caspase-Glo luminescence, 3 h; percent of clofoctol response, DMSO zero; caspase activation, % (concentration not given with the values); 24,000 tested, under 10 active; in the data active = caspase activation above about 5.9%; inconclusive = no clear call, values can overlap the other calls; inactive = below about 2.2%
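Material: mouse embryonic fibroblasts co-expressing A1 and BIM (A1-2A-BIM), primed for A1 dependence / Quantity: 2500 cells/well / Buffer or medium: RPMI-1640 growth medium with 10% FBS / Doses: 50 nL compound per well, pinned / Schedule: 3 h compound exposure at 37 °C / Signal: Caspase-Glo luminescence (DEVD substrate) / Measure: Caspase-3/7 activation, seen as rise in luminescence signal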
Numbers without * were called inactive; u = inconclusive; x = no result given. Shown is part of a subset that was picked to be rich in hits.

SMILES	T cruzi HTS	INS-1E ATP HTS	A1 apoptosis 2
C=CCOC(=O)[C@@H]1[C@H]2C(=O)O[C@H](c3ccccc3)[C@H](c3ccccc3)N2[C@H](c2ccc(OCCOC(=O)[C@@H]3C[C@@H]4C(=O)N[C@@H](Cc5ccccc5)C(=O)N4[C@@H]3c3cccc(OCCO)c3)cc2)[C@@]12C(=O)Nc1ccc(I)cc12	x	x	0
C[C@H]1CN([C@@H](C)CO)C(=O)c2cccc(NC(=O)c3ccncc3)c2O[C@H]1CN(C)C(=O)Nc1cccc2ccccc12	75*	1	0
CC(C)NC(=O)Nc1cccc2c1O[C@H](CN(C)Cc1ccc(Oc3ccccc3)cc1)[C@H](C)CN([C@@H](C)CO)C2=O	-1	-22	0
O=C(CCCCCC(=O)Nc1ccccc1O)N/N=C/c1cc(Br)c(O)c(Br)c1	-3	3	x
C[C@@H]1CN([C@@H](C)CO)C(=O)Cc2cc(NC(=O)Nc3ccc(C(F)(F)F)cc3)ccc2O[C@@H]1CN(C)Cc1ccc(C(=O)O)cc1	-24	9	0
C[C@H]1CN([C@@H](C)CO)C(=O)c2cccc(NC(=O)C3CCCCC3)c2O[C@@H]1CN(C)Cc1ccc(Oc2ccccc2)cc1	67*	-36	x
C[C@H](CO)N1C[C@H](C)[C@H](CN(C)Cc2ccccc2)Oc2ccc(N(C)C)cc2C1=O	-4	2	0
C[C@H]1CN([C@@H](C)CO)C(=O)c2cccc(NC(=O)CCCCCC(=O)Nc3ccccc3N)c2O[C@H]1CN(C)CC1CCCCC1	22	-11	2
CN(C)CCCCNC(=O)[C@@H]1C[C@@H]2C(=O)N[C@@H](Cc3ccccc3)C(=O)N2[C@@H]1c1ccc(O)cc1	x	x	0
C[C@H](CO)N1C[C@H](C)[C@H](CN(C)C(=O)Nc2ccc(F)cc2)Oc2c(NC(=O)Nc3cccc4ccccc34)cccc2C1=O	71*	-102	1
COc1ccc(/C=N/NC(=O)CCCCCCC(=O)Nc2ccccc2O)c(OC)c1	-8	-2	0
Cc1ccc(F)cc1S(=O)(=O)N[C@@H]1CCN(Cc2ccc3c(c2)OCO3)C1	x	x	-1
COC(=O)C(CC#Cc1ccc2c(c1)[C@]1(C(=O)N2)[C@H](c2ccccc2OCCO)N2[C@H](c3ccccc3)[C@H](c3ccccc3)OC(=O)[C@H]2[C@@H]1C(=O)O)C(=O)OC	x	x	1
Cc1noc(C)c1S(=O)(=O)Nc1ccc2c(c1)CC(=O)N([C@@H](C)CO)C[C@H](C)[C@H](CN(C)Cc1ccc(Oc3ccccc3)cc1)O2	26	-21	0
C[C@@H]1CN([C@H](C)CO)C(=O)Cc2cc(NC(=O)C3CCCCC3)ccc2O[C@H]1CN(C)Cc1ccc(C(F)(F)F)cc1	58*	-12	x
C[C@@H]1CN([C@@H](C)CO)C(=O)c2cccc(NC(=O)c3nc4ccccc4s3)c2O[C@@H]1CN(C)Cc1ccccc1	36	-49	x
Cc1ccc(S(=O)(=O)Nc2ccc3c(c2)C(=O)N([C@@H](C)CO)C[C@@H](C)[C@@H](CN(C)Cc2ccc(C(F)(F)F)cc2)OCCCC[C@H](C)O3)cc1	x	x	-1
O=C(CCCCCC(=O)Nc1ccccc1O)N/N=C/c1ccccc1OCCO	-12	8	x
Cc1noc(C)c1S(=O)(=O)Nc1ccc2c(c1)C(=O)N([C@H](C)CO)C[C@H](C)[C@@H](CN(C)C(=O)Nc1ccc(C(F)(F)F)cc1)O2	7	4	x
C[C@@H]1CN([C@H](C)CO)C(=O)Cc2cc(NS(=O)(=O)c3ccc(Cl)cc3)ccc2O[C@@H]1CN(C)Cc1ccc(Cl)c(Cl)c1	67*	-65	x
C[C@H](CO)N1C[C@H](C)[C@H](CN(C)CC2CC2)Oc2c(NS(=O)(=O)c3cn(C)cn3)cccc2C1=O	-7	1	-2
O=C(CCCCCC(=O)Nc1ccccc1O)N/N=C/c1ccccc1O	x	x	0
C[C@H](CO)N1C[C@H](C)[C@H](CN(C)Cc2ccc(C(=O)Nc3ccccc3N)cc2)Oc2c(cccc2N(C)C)C1=O	56*	21	x
COc1ccc(S(=O)(=O)Nc2ccc3c(c2)CC(=O)N([C@H](C)CO)C[C@H](C)[C@@H](CN(C)S(=O)(=O)c2cccs2)O3)cc1	x	x	0
O=C(O)CCCCCC(=O)N/N=C/c1c(O)ccc2ccccc12	-9	11	-1
SMILES	T cruzi HTS	INS-1E ATP HTS	A1 apoptosis 2
C[C@@H]1CN([C@@H](C)CO)C(=O)c2cc(N(C)C)ccc2O[C@H]1CN(C)Cc1ccc(C(=O)Nc2ccccc2N)cc1	35	3	x
C[C@H]1CN([C@@H](C)CO)C(=O)c2cccc(NC(=O)Nc3cccc4ccccc34)c2O[C@@H]1CN(C)C(=O)Nc1ccc(F)cc1	22	-5	1
C[C@H](CO)N1C[C@H](C)[C@H](CN(C)C(=O)Nc2cccc3ccccc23)Oc2ncc(C#Cc3ccc(C(F)(F)F)cc3)cc2C1=O	85*	x	0
COc1ccc(Br)c(/C=N/NC(=O)c2cccc(C(=O)NO)c2)c1	-18	-4	-3
O=C(O)c1ccc(/C=N/NC(=O)c2ccccn2)cc1	-18	5	x
C[C@H](CO)N1C[C@H](C)[C@H](CN(C)Cc2ccc3c(c2)OCO3)Oc2ccc(NC(=O)Nc3cccc4ccccc34)cc2C1=O	61*	-19	-1
C[C@H]1CN([C@@H](C)CO)C(=O)c2cc(NC(=O)Nc3ccc(C(F)(F)F)cc3)ccc2O[C@@H]1CN(C)CC1CCCCC1	5	-1	1
O=C(N/N=C/c1ccc(S(=O)(=O)O)o1)c1ccccc1O	0	-37	x
C[C@H]1CN([C@@H](C)CO)C(=O)c2cc(NS(=O)(=O)c3ccccc3)ccc2O[C@H]1CN(C)Cc1ccc(Cl)c(Cl)c1	52*	x	-1
O=C(NO)c1cccc(C(=O)N/N=C/c2ccc(O)c(O)c2O)c1	61*	8	-1
O=C(CCCCCCC(=O)Nc1ccccc1O)N=NC=C1C=CN(O)C=C1	1	3	0
C[C@H]1CN([C@@H](C)CO)C(=O)c2cccc(NC(=O)c3cnccn3)c2O[C@@H]1CN(C)Cc1ccc(Cl)c(Cl)c1	-11	-8	x
C[C@@H]1CCCCO[C@@H](CN(C)C(=O)Nc2ccc(C(F)(F)F)cc2)[C@@H](C)CN([C@H](C)CO)C(=O)c2cc(NS(=O)(=O)c3ccc(F)cc3)ccc2O1	71*	-13	0
COC(=O)C1=C/c2ccccc2C(C2CC2)N(C)/C=C\1C(=O)OC (stereo not given)	x	x	0
C[C@@H]1CN([C@@H](C)CO)C(=O)c2cccc(NS(=O)(=O)c3ccc(F)cc3)c2O[C@@H]1CN(C)Cc1ccc(-c2ccccc2)cc1	66*	-68	0
COc1ccc(CN(C)C[C@@H]2Oc3c(NC(=O)Nc4ccc(C(F)(F)F)cc4)cccc3C(=O)N([C@H](C)CO)C[C@H]2C)cc1	79*	-77	0
C[C@@H]1CN([C@H](C)CO)C(=O)c2cccc(NC(=O)c3nc4ccccc4s3)c2O[C@@H]1CN(C)CC1CCCCC1	13	-48	x
C[C@@H]1CN([C@H](C)CO)C(=O)Cc2cc(NC(=O)Nc3ccc4c(c3)OCO4)ccc2O[C@@H]1CN(C)Cc1ccccc1	37	6	x
COC(=O)CCCCCCC(=O)N/N=C/C1=CCCCC1	0	-1	0
CC(C)=CCC[C@H](C)C/C=N/NC(=O)CCCCCC(=O)NO	x	x	0
C[C@@H]1CN([C@H](C)CO)C(=O)c2cccc(NC(=O)Nc3ccc(C(F)(F)F)cc3)c2O[C@H]1CN(C)C(=O)Nc1ccc(C(F)(F)F)cc1	75*	-71	0
C=CC1c2cc(O)c(OC)cc2CCN1Cc1cc2c(cc1Br)OCO2 (stereo not given)	x	x	1
C[C@H]1CCCCO[C@H](CN(C)Cc2ccc(C(F)(F)F)cc2)[C@@H](C)CN([C@@H](C)CO)C(=O)c2cc(NC(=O)Nc3ccc(C(F)(F)F)cc3)ccc2O1	x	x	0

Compound activity deposited in PubChem by Broad Institute.
